In ChEMBL document CHEMBL5058577, “EUbOPEN Chemogenomics Library 2 (Multiplex)” (2022):

Test system: Fibroblast
Test: Multiplex assay against human fibroblast
Assay type: toxicity, cell-based
How it was run: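 Per cents of healthy-nucleus cells form the tubulin, mitochondrial-mass and membrane-permeability phenotype values. Live cells were stained at seeding with Hoechst33342, BioTracker Green Microtubule Cytoskeleton Dye, MitoTracker Red and Annexin V Alexa Fluor 680. After compound addition they were imaged on a CQ1 microscope at 37°C and 5% CO2, and CellPathfinder machine-learning gating split them into Hoechst high-intensity objects or normal cells, normal cells into healthy, pyknosed or fragmented nuclei, and pyknosed cells into mitotic or apoptotic.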

[1] = 12 h, 1 µM, compound concentration 1 uM, replicate 1
[2] = 12 h, 1 µM, compound concentration 1 uM, replicate 2
[3] = 12 h, 10 µM, compound concentration 10 uM, replicate 1
[4] = 12 h, 10 µM, compound concentration 10 uM, replicate 2
[5] = 24 h, 1 µM, compound concentration 1 uM, replicate 1
[6] = 24 h, 1 µM, compound concentration 1 uM, replicate 2
[7] = 24 h, 10 µM, compound concentration 10 uM, replicate 1
[8] = 24 h, 10 µM, compound concentration 10 uM, replicate 2
[9] = 48 h, 1 µM, compound concentration 1 uM, replicate 1
[10] = 48 h, 1 µM, compound concentration 1 uM, replicate 2
[11] = 48 h, 10 µM, compound concentration 10 uM, replicate 1
[12] = 48 h, 10 µM, compound concentration 10 uM, replicate 2

`Cc1cccc(NC(=O)CN2CCC(c3ccccn3)CC2)c1.Cl.Cl` was tested, and the “Population Apoptotic (%)” value [1] was 47%, the “Population Fragmented Nuclei (%)” value [1] was 16% and the “Population Healthy Nuclei (%)” value [1] was 70%. The “Population Hoechst High Intensity Objects (%)” value [1] was 4%, the “Population Membrane Permeable-Phenotype (%)” value [1] was 0% and the “Population Mitochondria Different-Phenotype (%)” value [1] was 6%. For the same molecule, the “Population Mitotic Cells (%)” value [1] was 52%, the “Population Normal (%)” value [1] was 95% and the “Population Pyknosed Nuclei (%)” value [1] was 12%. The “Population Tubulin-Different-Phenotype (%)” value [1] was 34%, the “Total Cell Count” value [1] was 140 and the “Population Apoptotic (%)” value [2] was 33%. The “Population Fragmented Nuclei (%)” value [2] was 25%, the “Population Healthy Nuclei (%)” value [2] was 55% and the “Population Hoechst High Intensity Objects (%)” value [2] was 6%. The “Population Membrane Permeable-Phenotype (%)” value [2] was 2%, the “Population Mitochondria Different-Phenotype (%)” value [2] was 5% and the “Population Mitotic Cells (%)” value [2] was 66%. The “Population Normal (%)” value [2] was 93%, the “Population Pyknosed Nuclei (%)” value [2] was 19% and the “Population Tubulin-Different-Phenotype (%)” value [2] was 35%. The “Total Cell Count” value [2] was 232, the “Population Apoptotic (%)” value [3] was 59% and the “Population Fragmented Nuclei (%)” value [3] was 8%. For the same molecule, the “Population Healthy Nuclei (%)” value [3] was 78%, the “Population Hoechst High Intensity Objects (%)” value [3] was 10% and the “Population Membrane Permeable-Phenotype (%)” value [3] was 1%. The “Population Mitochondria Different-Phenotype (%)” value [3] was 7%, the “Population Mitotic Cells (%)” value [3] was 40% and the “Population Normal (%)” value [3] was 89%. For the same molecule, the “Population Pyknosed Nuclei (%)” value [3] was 13%, the “Population Tubulin-Different-Phenotype (%)” value [3] was 36% and the “Total Cell Count” value [3] was 229. The “Population Apoptotic (%)” value [4] was 34%, the “Population Fragmented Nuclei (%)” value [4] was 45% and the “Population Healthy Nuclei (%)” value [4] was 30%. The “Population Hoechst High Intensity Objects (%)” value [4] was 2%, the “Population Membrane Permeable-Phenotype (%)” value [4] was 6% and the “Population Mitochondria Different-Phenotype (%)” value [4] was 10%. For the same molecule, the “Population Mitotic Cells (%)” value [4] was 65%, the “Population Normal (%)” value [4] was 98% and the “Population Pyknosed Nuclei (%)” value [4] was 23%. The “Population Tubulin-Different-Phenotype (%)” value [4] was 56%, the “Total Cell Count” value [4] was 100 and the “Population Apoptotic (%)” value [5] was 50%. For the same molecule, the “Population Fragmented Nuclei (%)” value [5] was 18%, the “Population Healthy Nuclei (%)” value [5] was 70% and the “Population Hoechst High Intensity Objects (%)” value [5] was 2%. For the same molecule, the “Population Membrane Permeable-Phenotype (%)” value [5] was 0%, the “Population Mitochondria Different-Phenotype (%)” value [5] was 8% and the “Population Mitotic Cells (%)” value [5] was 50%. For the same molecule, the “Population Normal (%)” value [5] was 97%, the “Population Pyknosed Nuclei (%)” value [5] was 10% and the “Population Tubulin-Different-Phenotype (%)” value [5] was 25%. The “Total Cell Count” value [5] was 134, the “Population Apoptotic (%)” value [6] was 40% and the “Population Fragmented Nuclei (%)” value [6] was 26%. The “Population Healthy Nuclei (%)” value [6] was 53%, the “Population Hoechst High Intensity Objects (%)” value [6] was 4% and the “Population Membrane Permeable-Phenotype (%)” value [6] was 4%. For the same molecule, the “Population Mitochondria Different-Phenotype (%)” value [6] was 6%, the “Population Mitotic Cells (%)” value [6] was 59% and the “Population Normal (%)” value [6] was 95%. The “Population Pyknosed Nuclei (%)” value [6] was 19%, the “Population Tubulin-Different-Phenotype (%)” value [6] was 30% and the “Total Cell Count” value [6] was 239. For the same molecule, the “Population Apoptotic (%)” value [7] was 64%, the “Population Fragmented Nuclei (%)” value [7] was 11% and the “Population Healthy Nuclei (%)” value [7] was 81%. For the same molecule, the “Population Hoechst High Intensity Objects (%)” value [7] was 7%, the “Population Membrane Permeable-Phenotype (%)” value [7] was 0% and the “Population Mitochondria Different-Phenotype (%)” value [7] was 11%. For the same molecule, the “Population Mitotic Cells (%)” value [7] was 35%, the “Population Normal (%)” value [7] was 92% and the “Population Pyknosed Nuclei (%)” value [7] was 6%. For the same molecule, the “Population Tubulin-Different-Phenotype (%)” value [7] was 38%, the “Total Cell Count” value [7] was 217 and the “Population Apoptotic (%)” value [8] was 42%. The “Population Fragmented Nuclei (%)” value [8] was 45%, the “Population Healthy Nuclei (%)” value [8] was 34% and the “Population Hoechst High Intensity Objects (%)” value [8] was 0%. For the same molecule, the “Population Membrane Permeable-Phenotype (%)” value [8] was 11%, the “Population Mitotic Cells (%)” value [8] was 57% and the “Population Normal (%)” value [8] was 100%. The “Population Pyknosed Nuclei (%)” value [8] was 20%, the “Population Tubulin-Different-Phenotype (%)” value [8] was 50% and the “Total Cell Count” value [8] was 105. For the same molecule, the “Population Apoptotic (%)” value [9] was 80%, the “Population Fragmented Nuclei (%)” value [9] was 25% and the “Population Healthy Nuclei (%)” value [9] was 63%. The “Population Hoechst High Intensity Objects (%)” value [9] was 3%, the “Population Membrane Permeable-Phenotype (%)” value [9] was 1% and the “Population Mitochondria Different-Phenotype (%)” value [9] was 3%. The “Population Mitotic Cells (%)” value [9] was 20%, the “Population Normal (%)” value [9] was 96% and the “Population Pyknosed Nuclei (%)” value [9] was 11%. The “Population Tubulin-Different-Phenotype (%)” value [9] was 28%, the “Total Cell Count” value [9] was 138 and the “Population Apoptotic (%)” value [10] was 60%. For the same molecule, the “Population Fragmented Nuclei (%)” value [10] was 31%, the “Population Healthy Nuclei (%)” value [10] was 55% and the “Population Membrane Permeable-Phenotype (%)” value [10] was 4%. For the same molecule, the “Population Mitotic Cells (%)” value [10] was 39%, the “Population Pyknosed Nuclei (%)” value [10] was 12% and the “Population Tubulin-Different-Phenotype (%)” value [10] was 35%. For the same molecule, the “Total Cell Count” value [10] was 229, the “Population Apoptotic (%)” value [11] was 76% and the “Population Fragmented Nuclei (%)” value [11] was 17%. The “Population Healthy Nuclei (%)” value [11] was 75%, the “Population Hoechst High Intensity Objects (%)” value [11] was 7% and the “Population Membrane Permeable-Phenotype (%)” value [11] was 2%. The “Population Mitochondria Different-Phenotype (%)” value [11] was 5%, the “Population Mitotic Cells (%)” value [11] was 23% and the “Population Normal (%)” value [11] was 92%. For the same molecule, the “Population Pyknosed Nuclei (%)” value [11] was 7%, the “Population Tubulin-Different-Phenotype (%)” value [11] was 44% and the “Total Cell Count” value [11] was 238. The “Population Apoptotic (%)” value [12] was 28%, the “Population Fragmented Nuclei (%)” value [12] was 54% and the “Population Healthy Nuclei (%)” value [12] was 39%. For the same molecule, the “Population Hoechst High Intensity Objects (%)” value [12] was 1%, the “Population Mitochondria Different-Phenotype (%)” value [12] was 16% and the “Population Mitotic Cells (%)” value [12] was 71%. For the same molecule, the “Population Normal (%)” value [12] was 98%, the “Population Pyknosed Nuclei (%)” value [12] was 6% and the “Population Tubulin-Different-Phenotype (%)” value [12] was 61%. For the same molecule, the “Total Cell Count” value [12] was 109.
